This is an account of results in ChEMBL document CHEMBL1138725, “Discovery of novel 2-(aminoheteroaryl)-thiazole-5-carboxamides as potent and orally active Src-family kinase p56(Lck) inhibitors” (Bioorg Med Chem Lett, 2004).

A short description of series [1]: In vitro inhibitory activity against recombinant p56 lck tyrosine kinase expressed as a His-tagged protein in insect cells. The essentials: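 Mean of three separate experiments, with standard deviation within ±10%.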
The nature of series [2]: […] inhibitory activity against proliferation of normal human peripheral blood T lymphocytes. In kind it is functional.
Series [3] addresses Vascular endothelial growth factor receptor 2 (Homo sapiens, UniProt P35968). The experiment in a line: inhibitory activity against Vascular endothelial growth factor receptor 2. An outline of the steps: (§1)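 Kinase selectivity panel: IC50 for inhibition of each isolated kinase enzyme, reported as the mean of three experiments.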
The nature of series [4]: Plasma protein binding in mouse was determined. Format: ADME, cell-free.
For series [5], the target named is Cyclin-dependent kinase 2 (Homo sapiens, UniProt P24941). The experiment in a line: Inhibitory activity against Cyclin-dependent kinase 2.
The species named for series [6] is Rattus norvegicus. The experiment in a line: Dose required for inhibition of paw swelling in rat adjuvant rheumatoid arthritis model; significant reduction observed after 24 hrs. In kind it is functional.
A short description of series [7]: Maximum plasma concentration was determined in rats at a single dose of 10 mg/kg i.v. and p.o. In kind it is ADME, organism-based. More on the design: dose 10 mg/kg, route oral. To be noted: rat, po.
The nature of series [8]: Plasma clearance was determined in rats at a single dose of 10 mg/kg i.v. and p.o. In kind it is ADME, organism-based. To be noted: rat, in vivo, po. More on the design: dose 10 mg/kg, route oral.
The target of series [9] is Tyrosine-protein kinase HCK (Homo sapiens, UniProt P08631). The experiment in a line: inhibitory activity against Hck kinase.
Tyrosine-protein kinase HCK, sequence (P08631 whole entry): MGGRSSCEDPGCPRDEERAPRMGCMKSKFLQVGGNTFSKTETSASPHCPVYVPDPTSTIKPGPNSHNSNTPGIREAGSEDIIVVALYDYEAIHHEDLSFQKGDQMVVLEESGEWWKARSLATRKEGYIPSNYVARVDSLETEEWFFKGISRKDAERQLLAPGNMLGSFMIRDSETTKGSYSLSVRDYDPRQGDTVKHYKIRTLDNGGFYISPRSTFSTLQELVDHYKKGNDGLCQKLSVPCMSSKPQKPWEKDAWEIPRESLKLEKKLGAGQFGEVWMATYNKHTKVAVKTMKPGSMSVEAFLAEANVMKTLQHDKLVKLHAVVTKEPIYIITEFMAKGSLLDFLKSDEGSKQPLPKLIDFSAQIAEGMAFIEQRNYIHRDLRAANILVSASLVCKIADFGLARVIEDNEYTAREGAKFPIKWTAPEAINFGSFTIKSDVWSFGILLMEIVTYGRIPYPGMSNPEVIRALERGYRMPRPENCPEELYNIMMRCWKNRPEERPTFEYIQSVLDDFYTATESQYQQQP
The nature of series [10]: Inhibitory activity against Fibroblast growth factor receptor 1. An outline of the steps:
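Enzyme IC50 was measured within a kinase selectivity panel and is reported as the mean of three experiments.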

The target in series [11] is Tyrosine-protein kinase Fgr (Homo sapiens, UniProt P09769). The experiment in a line: Inhibitory activity against Fgr kinase. An outline of the steps: as §1
Tyrosine-protein kinase Fgr, sequence (P09769 whole entry): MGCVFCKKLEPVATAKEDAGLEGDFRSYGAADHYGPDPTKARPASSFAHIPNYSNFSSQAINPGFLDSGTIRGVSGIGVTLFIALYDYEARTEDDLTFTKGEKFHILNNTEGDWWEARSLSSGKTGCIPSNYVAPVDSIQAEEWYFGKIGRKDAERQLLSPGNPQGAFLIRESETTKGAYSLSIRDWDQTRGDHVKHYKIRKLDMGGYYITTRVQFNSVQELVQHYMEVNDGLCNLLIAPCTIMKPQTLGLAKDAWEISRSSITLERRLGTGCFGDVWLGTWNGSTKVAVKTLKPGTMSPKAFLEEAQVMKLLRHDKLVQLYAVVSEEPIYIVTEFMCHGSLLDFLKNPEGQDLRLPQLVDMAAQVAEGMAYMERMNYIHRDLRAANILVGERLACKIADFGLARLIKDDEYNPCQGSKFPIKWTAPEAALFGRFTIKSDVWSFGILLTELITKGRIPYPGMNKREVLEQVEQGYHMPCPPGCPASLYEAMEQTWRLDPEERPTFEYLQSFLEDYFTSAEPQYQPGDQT
The target of series [12] is Receptor tyrosine-protein kinase erbB-2 (Homo sapiens, UniProt P04626). The experiment in a line: Inhibitory activity against HER2 kinase. An outline of the steps: as §1
Receptor tyrosine-protein kinase erbB-2, sequence (P04626 whole entry): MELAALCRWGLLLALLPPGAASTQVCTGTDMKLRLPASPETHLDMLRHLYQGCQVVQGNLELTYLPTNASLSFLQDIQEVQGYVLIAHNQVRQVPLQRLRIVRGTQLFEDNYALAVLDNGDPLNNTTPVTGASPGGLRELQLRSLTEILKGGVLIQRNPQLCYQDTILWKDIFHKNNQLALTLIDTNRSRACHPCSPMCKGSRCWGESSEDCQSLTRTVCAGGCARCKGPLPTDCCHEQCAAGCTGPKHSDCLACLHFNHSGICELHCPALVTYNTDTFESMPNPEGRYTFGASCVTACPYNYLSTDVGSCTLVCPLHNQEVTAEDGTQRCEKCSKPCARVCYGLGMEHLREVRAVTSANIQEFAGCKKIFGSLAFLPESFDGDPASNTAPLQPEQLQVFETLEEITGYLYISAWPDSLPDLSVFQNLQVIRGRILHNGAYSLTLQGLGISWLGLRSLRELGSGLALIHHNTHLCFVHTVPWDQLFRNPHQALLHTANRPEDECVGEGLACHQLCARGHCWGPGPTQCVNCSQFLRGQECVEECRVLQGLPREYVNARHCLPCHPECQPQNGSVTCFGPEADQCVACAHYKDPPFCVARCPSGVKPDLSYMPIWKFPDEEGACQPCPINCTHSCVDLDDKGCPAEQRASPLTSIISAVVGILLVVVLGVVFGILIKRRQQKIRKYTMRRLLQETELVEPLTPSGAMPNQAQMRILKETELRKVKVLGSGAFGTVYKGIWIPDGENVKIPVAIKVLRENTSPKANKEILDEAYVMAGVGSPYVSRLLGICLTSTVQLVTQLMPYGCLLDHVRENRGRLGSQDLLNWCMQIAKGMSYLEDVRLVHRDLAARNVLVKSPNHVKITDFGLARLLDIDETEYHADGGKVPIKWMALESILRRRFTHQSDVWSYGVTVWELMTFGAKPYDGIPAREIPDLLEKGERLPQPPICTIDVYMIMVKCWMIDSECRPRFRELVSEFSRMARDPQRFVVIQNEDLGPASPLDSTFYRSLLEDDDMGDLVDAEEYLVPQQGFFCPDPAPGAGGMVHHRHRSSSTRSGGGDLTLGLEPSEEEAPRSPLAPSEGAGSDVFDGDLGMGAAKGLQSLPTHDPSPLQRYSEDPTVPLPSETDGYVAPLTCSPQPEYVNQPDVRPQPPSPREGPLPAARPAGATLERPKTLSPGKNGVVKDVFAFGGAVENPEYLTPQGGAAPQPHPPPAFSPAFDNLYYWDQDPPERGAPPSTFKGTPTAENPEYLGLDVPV
A short description of series [13]: Oral bioavailability was determined in rats at a single dose of 10 mg/kg i.v. and p.o. Format: ADME, organism-based. The note with it: rat, in vivo.
In series [14] the target is T1, Tyrosine-protein kinase JAK3 (Homo sapiens, UniProt P52333).
T1 sequence (P52333 whole entry): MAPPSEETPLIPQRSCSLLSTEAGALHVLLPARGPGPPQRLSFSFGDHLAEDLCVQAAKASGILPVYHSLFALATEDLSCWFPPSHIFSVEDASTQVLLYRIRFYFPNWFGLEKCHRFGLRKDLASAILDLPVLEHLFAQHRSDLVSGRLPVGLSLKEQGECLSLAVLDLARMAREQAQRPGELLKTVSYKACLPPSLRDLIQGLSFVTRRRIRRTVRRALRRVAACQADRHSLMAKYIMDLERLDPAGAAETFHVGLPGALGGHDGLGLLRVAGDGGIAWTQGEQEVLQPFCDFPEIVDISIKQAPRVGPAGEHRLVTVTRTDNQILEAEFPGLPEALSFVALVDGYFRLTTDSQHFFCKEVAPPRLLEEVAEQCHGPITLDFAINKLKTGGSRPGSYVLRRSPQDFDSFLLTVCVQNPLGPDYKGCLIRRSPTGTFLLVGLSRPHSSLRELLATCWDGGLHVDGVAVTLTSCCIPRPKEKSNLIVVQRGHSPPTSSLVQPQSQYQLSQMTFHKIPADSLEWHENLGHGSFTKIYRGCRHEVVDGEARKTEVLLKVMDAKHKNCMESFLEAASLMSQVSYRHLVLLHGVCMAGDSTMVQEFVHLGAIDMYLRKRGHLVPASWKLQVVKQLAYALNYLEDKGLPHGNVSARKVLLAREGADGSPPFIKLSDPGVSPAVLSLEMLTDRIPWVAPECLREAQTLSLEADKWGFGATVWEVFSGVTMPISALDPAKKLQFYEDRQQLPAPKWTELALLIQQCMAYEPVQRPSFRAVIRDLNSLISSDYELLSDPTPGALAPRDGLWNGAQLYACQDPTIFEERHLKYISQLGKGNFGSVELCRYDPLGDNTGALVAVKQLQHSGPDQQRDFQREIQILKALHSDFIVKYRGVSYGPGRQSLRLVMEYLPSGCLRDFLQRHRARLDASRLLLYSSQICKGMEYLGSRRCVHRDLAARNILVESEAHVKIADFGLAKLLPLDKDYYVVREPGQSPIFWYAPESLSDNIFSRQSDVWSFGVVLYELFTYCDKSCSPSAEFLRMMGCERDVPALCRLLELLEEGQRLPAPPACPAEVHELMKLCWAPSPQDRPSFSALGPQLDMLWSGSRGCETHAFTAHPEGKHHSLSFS
The experiment in a line: inhibitory activity against Janus kinase 3. The essentials:
(§2)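 Purified kinase enzyme inhibition, reported as IC50 in µM. Each value is the mean of three independent experiments.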

The target in series [15] is Cyclin-dependent kinase 4 (Homo sapiens, UniProt P11802). The experiment in a line: Inhibitory activity against Cyclin-dependent kinase 4. The essentials: as §1
Cyclin-dependent kinase 4, sequence (P11802 whole entry): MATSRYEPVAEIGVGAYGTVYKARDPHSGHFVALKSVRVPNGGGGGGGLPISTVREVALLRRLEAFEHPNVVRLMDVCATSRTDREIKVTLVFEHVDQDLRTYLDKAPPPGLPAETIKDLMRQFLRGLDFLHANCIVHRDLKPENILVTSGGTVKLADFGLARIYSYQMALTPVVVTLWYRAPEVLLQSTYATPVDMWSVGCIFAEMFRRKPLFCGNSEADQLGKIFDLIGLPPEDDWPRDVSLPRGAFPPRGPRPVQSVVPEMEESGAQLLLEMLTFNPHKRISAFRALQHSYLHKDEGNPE
Series [16] deals with Proto-oncogene tyrosine-protein kinase Src (Homo sapiens, UniProt P12931). The experiment in a line: Inhibitory activity against Src tyrosine kinase. The essentials: as §2
Proto-oncogene tyrosine-protein kinase Src, sequence (P12931 2-536 limits assumed): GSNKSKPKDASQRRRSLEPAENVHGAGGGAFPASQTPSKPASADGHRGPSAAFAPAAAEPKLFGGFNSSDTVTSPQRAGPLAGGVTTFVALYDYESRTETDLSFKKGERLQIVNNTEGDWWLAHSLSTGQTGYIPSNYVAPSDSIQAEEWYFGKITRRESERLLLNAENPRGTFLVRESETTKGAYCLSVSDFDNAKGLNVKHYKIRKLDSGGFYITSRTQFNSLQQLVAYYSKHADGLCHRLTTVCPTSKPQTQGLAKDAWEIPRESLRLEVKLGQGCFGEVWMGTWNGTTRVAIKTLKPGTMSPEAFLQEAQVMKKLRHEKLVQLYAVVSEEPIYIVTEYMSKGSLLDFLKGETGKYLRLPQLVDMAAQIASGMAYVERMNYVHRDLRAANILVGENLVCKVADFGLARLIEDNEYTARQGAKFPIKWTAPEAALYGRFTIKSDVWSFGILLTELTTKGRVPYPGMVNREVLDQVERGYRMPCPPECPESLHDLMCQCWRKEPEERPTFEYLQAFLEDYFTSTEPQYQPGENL
Series [17] is described as follows: Mean residence time was determined in rats at a single dose of 10 mg/kg i.v. and p.o. In kind it is ADME, organism-based. Details: dose 10 mg/kg, route oral. To be noted: rat, in vivo, po.
The species entered for series [18] is Rattus norvegicus. The experiment in a line: Dose required for inhibition of paw swelling in rat adjuvant rheumatoid arthritis model; significant reduction observed after 7 days. Format: functional.
Series [19] can be described thus: Time required to reach the maximum plasma concentration was determined in rats at a single dose of 10 mg/kg i.v. and p.o. The note with it: rat, po. In kind it is ADME, organism-based. More on the design: dose 10 mg/kg, route oral.
Series [20] is described as follows: Half-life was determined in rats at a single dose of 10 mg/kg i.v. and p.o. In kind it is ADME, organism-based. More on the design: dose 10 mg/kg, route oral. The note with it: rat, in vivo, po.

Vascular endothelial growth factor receptor 2, sequence (P35968 whole entry): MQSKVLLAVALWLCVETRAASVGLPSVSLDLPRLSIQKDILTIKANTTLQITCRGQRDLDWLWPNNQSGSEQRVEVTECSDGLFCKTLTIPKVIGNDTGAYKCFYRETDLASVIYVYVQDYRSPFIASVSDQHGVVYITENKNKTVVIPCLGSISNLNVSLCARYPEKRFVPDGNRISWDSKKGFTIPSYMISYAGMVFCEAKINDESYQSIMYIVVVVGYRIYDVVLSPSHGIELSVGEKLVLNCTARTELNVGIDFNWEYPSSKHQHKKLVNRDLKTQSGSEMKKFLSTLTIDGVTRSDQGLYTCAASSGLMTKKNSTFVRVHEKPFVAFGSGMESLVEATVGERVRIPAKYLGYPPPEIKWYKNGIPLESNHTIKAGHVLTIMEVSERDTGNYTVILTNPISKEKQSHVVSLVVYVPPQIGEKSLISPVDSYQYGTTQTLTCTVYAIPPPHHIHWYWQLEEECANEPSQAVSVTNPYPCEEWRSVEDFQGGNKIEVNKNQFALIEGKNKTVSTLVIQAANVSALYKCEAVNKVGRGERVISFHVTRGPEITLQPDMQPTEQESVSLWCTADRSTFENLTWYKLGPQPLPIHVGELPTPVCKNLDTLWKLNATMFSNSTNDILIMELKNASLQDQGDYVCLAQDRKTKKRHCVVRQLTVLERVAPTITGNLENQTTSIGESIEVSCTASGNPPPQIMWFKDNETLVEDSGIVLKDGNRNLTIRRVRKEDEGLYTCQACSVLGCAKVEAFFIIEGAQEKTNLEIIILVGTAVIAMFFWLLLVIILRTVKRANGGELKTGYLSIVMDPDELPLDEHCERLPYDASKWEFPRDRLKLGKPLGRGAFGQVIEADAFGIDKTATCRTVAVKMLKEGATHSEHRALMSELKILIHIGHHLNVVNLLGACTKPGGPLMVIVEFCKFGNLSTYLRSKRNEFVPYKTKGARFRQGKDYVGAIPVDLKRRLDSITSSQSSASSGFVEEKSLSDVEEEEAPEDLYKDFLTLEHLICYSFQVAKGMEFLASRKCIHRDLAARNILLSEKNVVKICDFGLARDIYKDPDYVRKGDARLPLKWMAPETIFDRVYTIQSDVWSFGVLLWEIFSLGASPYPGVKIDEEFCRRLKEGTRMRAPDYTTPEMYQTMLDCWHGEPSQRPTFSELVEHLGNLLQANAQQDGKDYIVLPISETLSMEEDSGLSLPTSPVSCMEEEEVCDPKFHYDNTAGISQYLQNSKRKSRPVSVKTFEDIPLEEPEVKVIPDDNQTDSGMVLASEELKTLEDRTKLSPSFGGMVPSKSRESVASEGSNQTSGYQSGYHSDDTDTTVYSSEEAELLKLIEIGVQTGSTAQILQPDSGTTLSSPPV

In the case of `Cc1cccnc1Nc1ncc(C(=O)Nc2c(C)cccc2Cl)s1`, the results for the IC50 in series [1] and in series [2] were 7.3 nM and 365 nM, respectively.

As to `Cc1cc(C)nc(Nc2ncc(C(=O)Nc3c(C)cccc3Cl)s2)n1`, the IC50 in [1] is 50 nM.

Consider `Cc1ccc(Nc2ncc(C(=O)Nc3c(C)cccc3Cl)s2)nc1`, for which the values for the IC50 in series [1] and in series [2] were 1.1 nM and 156 nM, respectively.

As for `Cc1cccc(Cl)c1NC(=O)c1cnc(Nc2ccncc2)s1`, the IC50 in series [1] amounted to 10 nM.

Take `Cc1cc(Nc2ncc(C(=O)N(C)c3c(C)cccc3Cl)s2)nc(C)n1`: the IC50 in series [1] was determined as 277 nM.

Regarding `Cc1cccc(Cl)c1NC(=O)c1cnc(Nc2ccccc2)s1`, the IC50 in series [1] was found to be 0.6 nM; in series [2], 210 nM.

As to `Cc1cc(C)nc(Nc2ncc(C(=O)Nc3c(C)cccc3Cl)s2)c1`, in [1], the IC50 was 4 nM.

With `Cc1cccc(Cl)c1NC(=O)c1cnc(Nc2cc(NCCN3CCCC3)ncn2)s1`, in series [1], the IC50 stood at 0.4 nM and the Ki came out at 0.06 nM. The compound further gave an IC50 in [2] of 19 nM.

In the case of `Cc1cccc(Nc2ncc(C(=O)Nc3c(C)cccc3Cl)s2)n1`, the concentration for half-maximal inhibition (IC50) in [1] was below 1 nM; in series [2], 106 nM.

As to `Cc1cccc(Cl)c1NC(=O)c1cnc(Nc2ccccn2)s1`, in series [1], the IC50 is 1.2 nM.

For `Cc1cccc(Cl)c1NC(=O)c1cnc(Nc2cc(NCCN3CCOCC3)ncn2)s1`, the results for the IC50 in series [1] and in [2] were 4 nM and 17 nM, respectively.

As for `Cc1ccnc(Nc2ncc(C(=O)Nc3c(C)cccc3Cl)s2)c1`, the IC50 in series [1] was determined as 0.5 nM; in [2] it was 85 nM.

For the compound `Cc1cccc(Cl)c1NC(=O)c1cnc(Nc2cccc(NCCN3CCOCC3)n2)s1`, the IC50 in series [1] is below 1 nM; in [2], 11 nM.

Consider `Cc1cc(Nc2ncc(C(=O)Nc3c(C)cccc3Cl)s2)nc(C)n1`, for which the IC50 in series [3] was above 10000 nM; in series [5] it was above 25000 nM; in series [9] it was 2 nM; in [10], above 10000 nM; in series [11], below 1 nM; in series [12], 5200 nM. Further, the IC50 in [14] is 6 nM; in [1] it was 1.2 nM; in [15], above 25000 nM; in [16], below 1 nM; in series [2] it was 80 nM. The compound also returned a Binding in series [4] of 93.6%. In addition, the Dose in the series filed under Rattus norvegicus [6] turned out to be 3 mg/kg; in the series filed under Rattus norvegicus [18] it was 1 mg/kg. In series [7], this compound showed a Cmax of 2000 nM. In series [8], this compound displayed a Cl of 29 mL/min/kg. In [13], this compound returned a bioavailability of 65%. Besides, the Ki in series [1] stood at 0.13 nM. The compound further showed an MRT in series [17] of 4 h. Further, the Tmax in [19] is 1 h. In series [20], the half-life is 4 h.

Take `Cc1cccc(Cl)c1NC(=O)c1cnc(Nc2cccc(N3CCN[C@@H](C)C3)n2)s1`: the figures for the IC50 in series [1] and in [2] were below 1 nM and 6 nM, respectively.

As to `Cc1cccc(Cl)c1NC(=O)c1cnc(Nc2ccnnc2)s1`, the results for the IC50 in [1] and in [2] were 4 nM and 350 nM, respectively.

As to `Cc1cccc(Cl)c1NC(=O)c1cnc(Nc2cc(N3CCOCC3)ncn2)s1`, the IC50 in [1] was below 1 nM; in series [2] it was 3 nM.

With `Cc1cc(N(C)c2ncc(C(=O)Nc3c(C)cccc3Cl)s2)nc(C)n1`, the IC50 in [1] was determined as 2340 nM.

As to `Cc1cccc(Cl)c1NC(=O)c1cnc(NC2CCCCC2)s1`, in [1], the IC50 turned out to be 374 nM.

Take `Cc1cccc(Cl)c1NC(=O)c1cnc(NC(=O)C2CC2)s1`: the IC50 in series [1] was 35 nM.

As to `Cc1cc(C)cc(Nc2ncc(C(=O)Nc3c(C)cccc3Cl)s2)c1`, the IC50 in series [1] stood at 2 nM; in series [2], 883 nM.

Regarding `Cc1cccc(Cl)c1NC(=O)c1cnc(Nc2cccnc2)s1`, the IC50 in series [1] came to 6.7 nM.
